We go through 7 compounds from ChEMBL document CHEMBL3217723, “Optimizing PK properties of cyclic peptides: the effect of side chain substitutions on permeability and clearance()” (Medchemcomm, 2012).

Data set [1] in a line: Lipophilicity, log D of the compound at pH 7.4 by shake-flask method. In kind it is physicochemical. The conditions noted are these: buffer.
A short description of data set [2]: Intrinsic clearance in human liver microsomes by LC-MS/MS analysis. The conditions noted are these: read-out: CLH. In kind it is ADME. In a few lines: (§1)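 Compound at 1 µM with liver microsomes (CYP 0.25 µM) in 0.1 M potassium phosphate, pH 7.4, at 37 °C. Final solvent was 0.975% acetonitrile and 0.025% DMSO. Mix prewarmed 5 min, then started with 1.3 mM NADPH; no-NADPH controls were run. Sampled at 0–60 min into acetonitrile and followed by LC-MS/MS for substrate loss. T1/2 was scaled to CLint by the well-stirred model.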
In general terms: Liver microsomes are a subcellular fraction often used to study metabolism.

A short description of data set [3]: Intrinsic clearance in rat liver microsomes by LC-MS/MS analysis. In kind it is ADME. The conditions noted are these: read-out: CLH. The gist of the method: as §1
Data set [4] is described as follows: Terminal elimination half life in Wistar-Han rat at 1.48 mg/kg, iv. In kind it is ADME, organism-based. Set-up: dose 1.48 mg/kg, route intravenous. The conditions noted are these: in vivo, read-out: beta t1/2 (converted). In a few lines: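 Jugular vein-cannulated male Wistar-Hannover rats (230–250 g, n = 3) received a tail-vein bolus over 30 s. Vehicle depended on compound: SEDDS/dextrose or propylene glycol/20 mM sodium phosphate pH 7.4. Blood was drawn at 0.03–24 h into K2EDTA and the plasma analyzed by LC-MS/MS. Non-compartmental analysis gave T1/2 = 0.693/|terminal ln-slope|.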

Data set [5] in a line: AUC (0 to infinity) in male Wistar-Han rat at 1.48 mg/kg, iv. In kind it is ADME, organism-based. Set-up: time infinity, dose 1.48 mg/kg, route intravenous. The conditions noted are these: plasma. In a few lines: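 Jugular vein-cannulated male Wistar-Hannover rats (230-250 g), n = 3, fed ad libitum; 30 s tail-vein injection in 10% SEDDS:90% sterile dextrose, 1:1 propylene glycol:20 mM sodium phosphate (pH 7.4), or 10% propylene glycol:90% 20 mM sodium phosphate (pH 7.4). Blood via cannula to 24 h, K2EDTA plasma, LC-MS/MS against standard curve; non-compartmental AUC0-∞ by linear trapezoid rule.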

The nature of data set [6]: Cmax in male Wistar-Han rat at 10 mg/kg, po. Further details: dose 10 mg/kg, route oral. In kind it is ADME, organism-based. The conditions noted are these: in vivo.
Data set [7] can be described thus: Plasma clearance in male Wistar-Han rat at 1.48 mg/kg, iv. Further details: dose 1.48 mg/kg, route intravenous. In kind it is ADME, organism-based. The gist of the method: (§2)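 Jugular vein-cannulated male Wistar-Hannover rats (230-250 g; n = 3) given a 30 s tail-vein bolus in SEDDS/dextrose or propylene glycol/20 mM sodium phosphate (pH 7.4) vehicles. Blood sampled 0.03–24 h via cannula into K2EDTA. Plasma proteins precipitated, LC-MS/MS. Non-compartmental: CLp = dose/AUC0-∞ (linear trapezoid); Vdss; T1/2 = 0.693/terminal log-linear slope.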

Data set [8] can be described thus: AUC (0 to infinity) in male Wistar-Han rat at 10 mg/kg, po. In kind it is ADME, organism-based. Set-up: time infinity, dose 10 mg/kg, route oral. The conditions noted are these: plasma. In a few lines: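 Jugular vein-cannulated male Wistar-Hannover rats (230-250 g), n = 3, fasted overnight and fed after the 4 h sample; oral dosing in the i.v. formulations, except the SEDDS formulation used 90% water. Serial blood 0.083–24 h, K2EDTA plasma, LC-MS/MS against standard curve; non-compartmental AUC0-∞ by linear trapezoid rule.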

Data set [9] in a line: Apparent permeability from apical to basolateral side in human Caco2 cells by LC-MS/MS analysis. The conditions noted are these: Caco-2. In kind it is ADME, cell-based. Background: Passage across Caco-2 layers is used to estimate intestinal permeability.
Data set [10] can be described thus: Volume of distribution at steady state in male Wistar-Han rat at 1.48 mg/kg, iv. In kind it is ADME, organism-based. Set-up: dose 1.48 mg/kg, route intravenous. The conditions noted are these: in vivo, read-out: Vdss. The gist of the method: as §2
Data set [11] is described as follows: Oral bioavailability in male Wistar-Han rat at 10 mg/kg. In kind it is ADME, organism-based. The conditions noted are these: in vivo. In a few lines:
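Male Wistar-Hannover rats (230-250 g, cannulated; n = 3) fasted overnight, fed after the 4 h sample, and dosed orally in the i.v. formulations or 10% SEDDS:90% water. Serial blood sampled 0.083–24 h into K2EDTA. Plasma measured by LC-MS/MS against a standard curve. Cmax and Tmax read from individual profiles; F = oral AUC0-∞ relative to i.v. AUC0-∞.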

Data set [12] can be described thus: Tmax in male Wistar-Han rat at 10 mg/kg, po. In kind it is ADME, organism-based. The conditions noted are these: in vivo. Set-up: dose 10 mg/kg, route oral.
Data set [13] is described as follows: Drug excretion in male Wistar-Han rat urine. In kind it is ADME. The conditions noted are these: read-out: Drug excretion.
Data set [14] is described as follows: Terminal elimination half life in Wistar-Han rat at 10 mg/kg, po. In kind it is ADME, organism-based. The conditions noted are these: in vivo, read-out: beta t1/2 (converted). Further details: dose 10 mg/kg, route oral. The gist of the method: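 Male Wistar-Hannover rats (230–250 g, n = 3), jugular-cannulated, were fasted overnight and dosed by oral gavage. Vehicle depended on compound: SEDDS/water or propylene glycol/sodium phosphate pH 7.4. Blood was collected at 0.083–24 h into K2EDTA and the plasma analyzed by LC-MS/MS. Terminal half-life came from the non-compartmental ln-concentration slope.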

The structures appear in SMILES notation. Where a SMILES comes first, the peptide text is derived from it. [ ]: non-standard residue; d: D form. The star is where a group is joined. NMeAbu(4-morpholino) = CN[C@@H](CCN1CCOCC1)C(=O)O; NMeY = CN[C@@H](Cc1ccc(O)cc1)C(=O)O; NMeCha = CN[C@@H](CC1CCCCC1)C(=O)O; NMeF = CN[C@@H](Cc1ccccc1)C(=O)O; NMeD = CN[C@@H](CC(=O)O)C(=O)O; dNMeL = CN[C@H](CC(C)C)C(=O)O; Morpholide = C1CN(*)CCO1; NMeA = CN[C@@H](C)C(=O)O; Piperidide = C1CCN(*)CC1

The term logD denotes lipophilicity at a set pH, counting ionised and neutral species. In data set [1], `CC(C)C[C@@H]1NC(=O)[C@H](Cc2ccc(O)cc2)N(C)C(=O)[C@H]2CCCN2C(=O)[C@H](CC(C)C)NC(=O)[C@H](C)N(C)C(=O)[C@@H](CC(C)C)N(C)C1=O` (cyclo(L[dNMeL][NMeA]L[dP][NMeY])) yielded a pH-dependent lipophilicity (logD) of 3.64. In addition, in [2], the CLint scaled was determined as 190 mL/min/kg.

Take `CC(C)C[C@@H]1NC(=O)[C@H](Cc2ccc(O)cc2)N(C)C(=O)[C@H]2CCCN2C(=O)[C@H](CC(C)C)NC(=O)[C@H](CCN2CCOCC2)N(C)C(=O)[C@@H](CC(C)C)N(C)C1=O` (cyclo(L[dNMeL][NMeAbu(4-morpholino)]L[dP][NMeY])): the logD in [1] was found to be 2.79. Further, the CLint scaled in data set [2] turned out to be 16 mL/min/kg.

`CC(C)C[C@@H]1NC(=O)[C@H](Cc2ccc(O)cc2)N(C)C(=O)[C@H]2CCCN2C(=O)[C@H](CC(C)C)NC(=O)[C@H](CC2CCCCC2)N(C)C(=O)[C@@H](CC(C)C)N(C)C1=O` (cyclo(L[dNMeL][NMeCha]L[dP][NMeY])) registered a logD in [1] of 5.09.

The compound `CC(C)C[C@@H]1NC(=O)[C@H](Cc2ccc(O)cc2)N(C)C(=O)[C@H]2CCCN2C(=O)[C@H](CC(C)C)NC(=O)[C@H](CC(=O)N2CCOCC2)N(C)C(=O)[C@@H](CC(C)C)N(C)C1=O` (cyclo(L[dNMeL][NMeD](Morpholide)L[dP][NMeY])) came in with a logD in data set [1] of 2.78. Also, in data set [2], the CLint scaled turned out to be 57 mL/min/kg.

`CC(C)C[C@@H]1NC(=O)[C@H](Cc2ccc(O)cc2)N(C)C(=O)[C@H]2CCCN2C(=O)[C@H](CC(C)C)NC(=O)[C@H](CC(=O)N2CCCCC2)N(C)C(=O)[C@@H](CC(C)C)N(C)C1=O` (cyclo(L[dNMeL][NMeD](Piperidide)L[dP][NMeY])): in [1], the logD was determined as 3.77. For the same compound, in data set [2], the CLint scaled was > 300 mL/min/kg.

One may read the AUC(0-inf) as total exposure, with the tail of the curve extrapolated. A lower AUC(0-inf) goes with low exposure. As usually defined, the Cmax is the maximum level reached in the sampled fluid or tissue. In general, clearance refers to the volume of plasma or blood freed of the substance per unit of time. For orientation: Papp A→B means how fast a substance crosses the layer from the apical side. In general, bioavailability refers to the share of a dose that reaches the circulation, judged against a reference dose that is usually intravenous. The term Tmax denotes the time at which the peak concentration occurs. For the compound `CC(C)C[C@@H]1NC(=O)[C@H](Cc2ccc(O)cc2)N(C)C(=O)[C@H]2CCCN2C(=O)[C@H](CC(C)C)NC(=O)[C@H](CC(=O)O)N(C)C(=O)[C@@H](CC(C)C)N(C)C1=O` (cyclo(L[dNMeL][NMeD]L[dP][NMeY])), the values for the CLint scaled in data set [3] and in [2] were < 9 mL/min/kg and < 8 mL/min/kg, respectively. For the same compound, the half-life in data set [4] is 21.5 min; in data set [14] it was 284 min. Moreover, the figures for the AUC(0-inf) in [5] and in data set [8] were 441 ng·h/mL and 18.7 ng·h/mL, respectively. Moreover, the Cmax in [6] amounted to 17.3 ng/mL. Further, the clearance in data set [7] came out at 56.4 mL/min/kg. Moreover, the logD in data set [1] was determined as 0.477. In addition, the Papp A→B in data set [9] stood at 0.36 ×10⁻⁶ cm/s. In addition, the Vd in data set [10] was 0.36 L/kg. In addition, in data set [11], the bioavailability turned out to be 0.469%. The Tmax in data set [12] stood at 46.8 min. In addition, the dose excreted in [13] was < 1%.

On to `CC(C)C[C@@H]1NC(=O)[C@H](Cc2ccc(O)cc2)N(C)C(=O)[C@H]2CCCN2C(=O)[C@H](CC(C)C)NC(=O)[C@H](Cc2ccccc2)N(C)C(=O)[C@@H](CC(C)C)N(C)C1=O` (cyclo(L[dNMeL][NMeF]L[dP][NMeY])), for which, in [1], the logD was determined as 4.46. The CLint scaled in data set [2] was determined as 170 mL/min/kg.
